Bioassay records as filed in PubChem.
This is a sample that favours compounds with a hit; in the whole collection about 1.7% have one here.
UCH37 DUB inh: inhibitors of human UCH37 deubiquitinase, primary screen, biochemical, Ub-AMC cleavage, fluorescence; 330,000 tested, 0.33% active; inhibition, % (test concentration not listed); AID 588478, 2011; purified proteasome/UCH37;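 active = mean inhibition over replicate wells above about 20%, limit read from the data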;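 also: 0% = compound-free wells with enzyme and 100% = wells lacking proteasome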
Target sequence (Q9Y5K5 whole entry, looked up): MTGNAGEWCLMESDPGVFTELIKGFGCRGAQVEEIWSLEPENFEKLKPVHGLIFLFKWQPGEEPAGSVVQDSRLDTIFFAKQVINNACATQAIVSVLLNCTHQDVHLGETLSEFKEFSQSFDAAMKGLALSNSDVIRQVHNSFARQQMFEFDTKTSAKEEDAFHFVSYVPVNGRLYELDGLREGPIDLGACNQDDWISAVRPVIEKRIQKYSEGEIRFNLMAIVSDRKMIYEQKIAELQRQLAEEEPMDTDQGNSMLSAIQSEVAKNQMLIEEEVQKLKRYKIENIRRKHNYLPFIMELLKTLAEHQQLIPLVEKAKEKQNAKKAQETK
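system = Proteasome-associated human UCH37 deubiquitinase | amount = 0.15 nM proteasome as dispensed | medium = pH 7.4 Tris-HCl (50 mM) with ovalbumin, ATP-MgCl2, DTT | incubation = 30 min preincubation with enzyme, 25 min cleavage at room temperature | detection = AMC fluorescence 355/460 nm | read-out basis = percent inhibition | controls = no-proteasome and no-compound wells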
Rpn11 inh: Rpn11 (PSMD14) deubiquitinase inhibitors, primary screen, biochemical, fluorescence polarization, uHTS; human 26S proteasome, Ub4-pepOG fluorescence polarization; 20S core pre-blocked with epoxomicin; inhibition, % at 20 µM; 360,000 tested, 0.59% active; AID 588493, 2011;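 active = inhibition at 20 µM, scaled to each plate's controls, above about 33%, limit read from the data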
Target sequence (O00487 whole entry, looked up): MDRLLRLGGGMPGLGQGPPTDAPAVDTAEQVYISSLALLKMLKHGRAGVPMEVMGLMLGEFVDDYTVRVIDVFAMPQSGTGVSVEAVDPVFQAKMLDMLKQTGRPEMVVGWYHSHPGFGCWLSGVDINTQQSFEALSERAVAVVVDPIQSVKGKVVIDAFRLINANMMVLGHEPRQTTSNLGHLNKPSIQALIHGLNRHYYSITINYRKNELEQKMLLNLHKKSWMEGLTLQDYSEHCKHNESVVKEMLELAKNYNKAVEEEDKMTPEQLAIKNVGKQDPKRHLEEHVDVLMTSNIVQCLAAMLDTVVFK
PLC-gamma1 inh: PLC-gamma1 enzyme inhibitors, primary screen, biochemical, fluorescence, purified enzyme. 370,000 tested, 0.84% active. 1-phosphatidylinositol 4,5-bisphosphate phosphodiesterase gamma-1 (Homo sapiens), P19174. inhibition, % at 12.2 µM. fluorogenic substrate; in the data active = inhibition above about 9.5%
PLCb3 inh: human PLC-beta3 inhibitors, primary screen, biochemical, fluorescence | 1-phosphatidylinositol 4,5-bisphosphate phosphodiesterase beta-3 (Homo sapiens), Q01970 | Purified PLC-beta3, fluorogenic substrate | inhibition, % at 12.2 µM | 370,000 tested, 0.18% active;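 also: 0% = median of compound wells on plate and 100% = full blocker control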
PLCg1 ctr: PLC-gamma1 enzyme inhibitors, counter-screen for PLC-beta3 inhibitor project, biochemical, fluorescence; purified PLC-gamma1, fluorogenic substrate; shares compounds with PLC-gamma1 inh; inhibition, % at 12.3 µM; 3,300 tested, 3.1% active; in the data active = inhibition above about 9.5%
PLCbeta3 conf: PLC-beta3 inhibitor confirmation, biochemical, fluorescence, purified enzyme | shares compounds with PLC-gamma1 inh | fluorogenic substrate fluorescence | inhibition, % at 12.3 µM | 3,300 tested, 1% active | AID 743261, 2014
* = called active by the depositor. Rule as the data show it, unless noted: active = inhibition above about 11%; inactive = the rest.

How did O=C(NN=Cc1ccc(Cl)cc1)c1sccc1-n1cccc1 do in these assays?
UCH37 DUB inh: 2

What do the screens show for `Cc1ccc(NC(=S)NCc2ccccc2)cc1S(=O)(=O)N1CCCCC1`?
UCH37 DUB inh: 0; Rpn11 inh: -3; PLC-gamma1 inh: 14*; PLCb3 inh: 9; PLCg1 ctr: 5; PLCbeta3 conf: 8

What do the screens show for `Cc1ccc(S(=O)(=O)Cc2nc3ccccc3c(=O)[nH]2)cc1`?
UCH37 DUB inh: 4; Rpn11 inh: 6; PLC-gamma1 inh: -2; PLCb3 inh: 19*; PLCg1 ctr: -16; PLCbeta3 conf: 9

How did CC(=NNC(=O)c1cnccn1)c1ccncc1 do in these assays?
UCH37 DUB inh: 3

What do the screens show for `N#C/C(C(N)=O)=C1/SC(Cc2ccc(F)cc2)C(=O)N1c1ccccc1` (stereo not drawn)?
UCH37 DUB inh: 3; Rpn11 inh: 21; PLC-gamma1 inh: -2; PLCb3 inh: -5

Results for CC(=NNC(=O)CCc1ccccc1)c1ccc(Br)cc1 ?
UCH37 DUB inh: 4

How did COC1(NC(=O)c2ccccc2)C(C)=CC(=O)C=C1C do in these assays?
UCH37 DUB inh: 3; Rpn11 inh: 2; PLC-gamma1 inh: 1; PLCb3 inh: 3

What do the screens show for `Cc1ccc(S(=O)(=O)c2c(C)cc(C)nc2Cl)c(C)c1`?
UCH37 DUB inh: 3; Rpn11 inh: -4; PLC-gamma1 inh: 11*; PLCb3 inh: -1; PLCg1 ctr: -3; PLCbeta3 conf: -3

How did Cc1ccc(S(=O)(=O)N2CCCCC2C(=O)N2CCN(Cc3ccccc3)CC2)cc1 (stereo not drawn) do in these assays?
UCH37 DUB inh: 7; Rpn11 inh: 0; PLC-gamma1 inh: 12*; PLCb3 inh: 8; PLCg1 ctr: -3; PLCbeta3 conf: -1

How did Cc1cccc(C(C#N)c2nc3ccccc3nc2C(F)(F)F)c1 (stereo not drawn) do in these assays?
UCH37 DUB inh: 1; Rpn11 inh: -1; PLC-gamma1 inh: 9.8*; PLCb3 inh: 5; PLCg1 ctr: 1; PLCbeta3 conf: -2

How did NCCCCC(N)c1cn([C@@H](CCC(=O)O)C(=O)N2CCNCC2)nn1 (stereo partly drawn) do in these assays?
UCH37 DUB inh: 1; Rpn11 inh: -5; PLC-gamma1 inh: 0; PLCb3 inh: 13*; PLCg1 ctr: -3; PLCbeta3 conf: 0

What do the screens show for `CC(C)Cc1cc(C(=O)Nc2cc(C(F)(F)F)ccc2Cl)no1`?
UCH37 DUB inh: -1; Rpn11 inh: 1; PLC-gamma1 inh: 12*; PLCb3 inh: 3; PLCg1 ctr: -6; PLCbeta3 conf: -4

Results for O=Cc1ccc(Oc2cc(-c3ccccc3)nc(-c3ccccc3)n2)cc1 ?
UCH37 DUB inh: 4; Rpn11 inh: 3; PLC-gamma1 inh: -3; PLCb3 inh: -1

Results for COc1cc(/C=C2/SC(=O)NC2=O)ccc1Oc1ccc([N+](=O)[O-])cc1[N+](=O)[O-] ?
UCH37 DUB inh: 8; Rpn11 inh: 31; PLC-gamma1 inh: -1; PLCb3 inh: -6

How did O=C(NN=C1CC2CC=CC12)c1ccccc1Cl (stereo not drawn) do in these assays?
UCH37 DUB inh: 3

What do the screens show for `CNCCCN1c2ccccc2CCc2ccccc21`?
UCH37 DUB inh: -1; Rpn11 inh: -14; PLC-gamma1 inh: 10*; PLCb3 inh: 3; PLCg1 ctr: 5; PLCbeta3 conf: 0

What do the screens show for `CC1C(=O)Nc2ccccc2N1C(=O)c1cccc(C(F)(F)F)c1` (stereo not drawn)?
UCH37 DUB inh: 4; Rpn11 inh: -4; PLC-gamma1 inh: 13*; PLCb3 inh: -3; PLCg1 ctr: -4; PLCbeta3 conf: 1

What do the screens show for `Cc1oc(C)c(C(N)=O)c1C(N)=O`?
UCH37 DUB inh: 1; Rpn11 inh: -4; PLC-gamma1 inh: 7; PLCb3 inh: 11*; PLCg1 ctr: -6; PLCbeta3 conf: -3

What do the screens show for `Cc1ccc(C(=O)NN=Cc2ccc(OC(=O)c3cccc(F)c3)cc2)cn1`?
UCH37 DUB inh: 1

Results for CC(C)n1ncc(C(N)=O)c1N ?
UCH37 DUB inh: 1; Rpn11 inh: -2; PLC-gamma1 inh: 9.8*; PLCb3 inh: 2; PLCg1 ctr: -3; PLCbeta3 conf: 3

Results for O=C1Nc2ccccc2C1(O)CC(=NO)c1ccccc1 (stereo not drawn) ?
UCH37 DUB inh: 3

How did Cc1cc(NC(=O)C2C3C(=O)N(Cc4ccc(Cl)cc4)C(C(=O)NC4CCCCC4)C34C=CC2(C)O4)no1 (stereo not drawn) do in these assays?
UCH37 DUB inh: -3; Rpn11 inh: 3; PLC-gamma1 inh: 1; PLCb3 inh: 6

What do the screens show for `COc1ccc(C(=NOC(C)=O)c2nccc3cc(OC)c(OC)cc23)cc1OC`?
UCH37 DUB inh: 7

How did CC(=O)Nc1c(-c2ccccc2Cl)c(=O)c2ccccc2n1C do in these assays?
UCH37 DUB inh: 7; Rpn11 inh: -15; PLC-gamma1 inh: 7; PLCb3 inh: -5

How did CCOC(=O)N1CCN(C(=O)C[C@H]2C(=O)N(Cc3ccc(OC)cc3)C3=CCCC[C@@]32C(=O)OCC)CC1 do in these assays?
PLC-gamma1 inh: 11*; PLCb3 inh: 2; PLCg1 ctr: -7; PLCbeta3 conf: -2

What do the screens show for `CC12CC3(C)CC(C)(C1)CC(C(N)=O)(C2)C3`?
Rpn11 inh: -3; PLC-gamma1 inh: 11*; PLCb3 inh: 13*; PLCg1 ctr: 4; PLCbeta3 conf: -2

How did Cc1ccc(Sc2nc3c(c(=O)[nH]c(=O)n3C)n2CCc2ccccc2)cc1 do in these assays?
UCH37 DUB inh: 4; Rpn11 inh: -2; PLC-gamma1 inh: 5; PLCb3 inh: 13*; PLCg1 ctr: -2; PLCbeta3 conf: -2

Results for CCOc1ccc(C(=O)Nc2cccc(C(=O)O)c2)cc1Cl ?
UCH37 DUB inh: 1; Rpn11 inh: 4; PLC-gamma1 inh: 5; PLCb3 inh: 0

How did OCCCc1nc2ccccc2n1CCCCOc1ccccc1 do in these assays?
UCH37 DUB inh: 2; Rpn11 inh: -4; PLC-gamma1 inh: 11*; PLCb3 inh: -2; PLCg1 ctr: -3; PLCbeta3 conf: -5

What do the screens show for `O=C(NN=Cc1ccco1)c1ccc(NC(=O)c2ccccc2Cl)cc1`?
UCH37 DUB inh: 1

What do the screens show for `CCn1cnc2c1c(=O)[nH]c(=O)n2Cc1ccccc1`?
UCH37 DUB inh: 0; Rpn11 inh: 3
